This note sets out measurements from ChEMBL document CHEMBL2375229, “Synthesis and biological activities of some novel aminomethyl derivatives of 4-substituted-5-(2-thienyl)-2,4-dihydro-3H-1,2,4-triazole-3-thiones” (2013).

In brackets after ≈: the same amount, converted by molar mass.

Common to all, as to format: functional
Assay [1] has as its system Radical scavenging activity. Description: Antioxidant activity of the compound assessed as DPPH free radical scavenging activity at 312.5 uM after 60 mins by spectrophotometric analysis relative to control. Summed up: (§1)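 DPPH• and sample stocks made in DMSO. DPPH• mixed with sample at several concentrations and brought to 4.0 mL in DMSO. Incubated 60 min at 25 °C in the dark, then absorbance read at 517 nm with solvent correction. Scavenging % = (A0−As)/A0×100 against a DPPH-only control. Ascorbic acid standard. Mean ± SD, n = 3.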
(In general: The DPPH test is a chemical assay of radical scavenging.)

The test system of assay [2] is Radical scavenging activity. Description: Antioxidant activity of the compound assessed as DPPH free radical scavenging activity at 250 uM after 60 mins by spectrophotometric analysis relative to control. Put shortly: as §1
The test system of assay [3] is Radical scavenging activity. Briefly: Antioxidant activity of the compound assessed as DPPH free radical scavenging activity at 125 uM after 60 mins by spectrophotometric analysis relative to control. Put shortly:
as §1

Assay [4] deals with Radical scavenging activity. Briefly: Antioxidant activity of the compound assessed as DPPH free radical scavenging activity at 187.5 uM after 60 mins by spectrophotometric analysis relative to control. Summed up:
as §1

For assay [5], the system named is Radical scavenging activity. Briefly: Antioxidant activity of the compound assessed as DPPH free radical scavenging activity at 62.5 uM after 60 mins by spectrophotometric analysis relative to control. Summed up:
as §1

Assay [6] relates to Staphylococcus aureus. Briefly: Antibacterial activity against Staphylococcus aureus ATCC 25923 assessed as growth inhibition after 3 to 4 days by serial plate dilution method. Put shortly:
(§2)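 Serial dilution in Mueller-Hinton broth adjusted to pH 5.0 with phosphate buffer. Standardized bacterial suspension inoculated, 16-18 h at 37 °C. Agar-well plates also used: compounds in DMSO added to punched wells, DMSO solvent control, triplicate plates held at 37 °C for 3–4 days. MIC taken as lowest concentration with no visible growth. Range tested 1.56–25 µg/mL. Ciprofloxacin standard.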

In assay [7] the test system is Pseudomonas aeruginosa. Briefly: Antibacterial activity against Pseudomonas aeruginosa ATCC 27853 assessed as growth inhibition after 3 to 4 days by serial plate dilution method. Summed up: as §2
Assay [8] relates to Klebsiella pneumoniae. Description: Antibacterial activity against Klebsiella pneumoniae assessed as growth inhibition after 3 to 4 days by serial plate dilution method. Put shortly:
as §2

Assay [9] concerns Escherichia coli. Briefly: Antibacterial activity against Escherichia coli ATCC 25922 assessed as growth inhibition after 3 to 4 days by serial plate dilution method. Summed up:
as §2

Assay [10] concerns Aspergillus fumigatus. Briefly: Antifungal activity against Aspergillus fumigatus NCIM 902 assessed as growth inhibition after 3 to 4 days by serial plate dilution method. Summed up:
(§3)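 Agar of peptone, D-glucose and agar at pH 5.7, lawned with saline spore suspension and dried 1 h at 37 °C. Compounds in DMSO added to punched wells, DMSO solvent control. Triplicate plates held at 37 °C for 3–4 days. […] Ciclopiroxolamine standard.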

Assay [11] has as its system Aspergillus flavus. Description: Antifungal activity against Aspergillus flavus NCIM 524 assessed as growth inhibition after 3 to 4 days by serial plate dilution method. Summed up:
as §3

Assay [12] concerns Trichophyton mentagrophytes. Description: Antifungal activity against Trichophyton mentagrophytes assessed as growth inhibition after 3 to 4 days by serial plate dilution method. Put shortly:
as §3

For assay [13], the system named is Talaromyces marneffei. Description: Antifungal activity against Penicillium marneffei assessed as growth inhibition after 3 to 4 days by serial plate dilution method. Summed up:
as §3

Turning to `O=C1O[C@H]([C@@H](O)CO)C(O)=C1O`, the inhibition is 91.7% in assay [1]; 85.8% in [2]; 65% in [3]; 75.2% in [4]; 55.1% in assay [5].

For `CC1CCN(Cn2nc(-c3cccs3)n(-c3ccccc3)c2=S)CC1`, the inhibition in assay [2] turned out to be 66.9%; in assay [3], 51.1%; in assay [4], 61.1%; in assay [5] it was 44.7%. Also, the MIC in assay [6] is 1.56 mg/L (≈ 4.21 µM); in assay [7], 3.12 mg/L (≈ 8.42 µM); in [8], 3.12 mg/L (≈ 8.42 µM); in assay [9], 3.12 mg/L (≈ 8.42 µM); in assay [10] it was 12 mg/L (≈ 32.4 µM); in assay [11], 6.25 mg/L (≈ 16.9 µM). The MIC in assay [12] was determined as 6.25 mg/L (≈ 16.9 µM); in assay [13], 12 mg/L (≈ 32.4 µM).

As for `CCn1c(-c2cccs2)n[nH]c1=S`, the inhibition in assay [1] is 62.1%; in assay [2], 53.3%; in assay [3] it was 47.1%; in assay [4], 49.6%; in [5] it was 36.4%. Besides, the MIC in assay [6] stood at 12 mg/L (≈ 56.8 µM); in assay [7] it was 12 mg/L (≈ 56.8 µM); in [8] it was 12 mg/L (≈ 56.8 µM); in assay [9] it was 12 mg/L (≈ 56.8 µM); in assay [10] it was 25 mg/L (≈ 118 µM); in [11], 12 mg/L (≈ 56.8 µM). The MIC in assay [12] turned out to be 12 mg/L (≈ 56.8 µM); in assay [13], 25 mg/L (≈ 118 µM).

For the molecule `O=C(O)c1cn(C2CC2)c2cc(N3CCNCC3)c(F)cc2c1=O` [CIPROFLOXACIN], the results for the MIC in assay [6] and in assay [8] were 3.12 mg/L (≈ 9.42 µM) and 6.25 mg/L (≈ 18.9 µM), respectively.

Regarding `CCn1c(-c2cccs2)nn(CN2CCOCC2)c1=S`, the inhibition was determined as 93.6% in assay [1]; 88.6% in assay [2]; 69.8% in assay [3]; 82.8% in [4]; 60.4% in assay [5]. The minimum inhibitory concentration (MIC) came out at 3.12 mg/L (≈ 10 µM) in [6]; 6.25 mg/L (≈ 20.1 µM) in assay [7]; 6.25 mg/L (≈ 20.1 µM) in assay [8]; 6.25 mg/L (≈ 20.1 µM) in assay [9]; 3.12 mg/L (≈ 10 µM) in [10]; 1.56 mg/L (≈ 5.02 µM) in [11]. Besides, the MIC was 1.56 mg/L (≈ 5.02 µM) in assay [12] and 3.12 mg/L (≈ 10 µM) in assay [13].

For the molecule `Cc1cc(C2CCCCC2)n(O)c(=O)c1.NCCO` [CICLOPIROX OLAMINE], the MIC is 6.25 mg/L in assay [10], 3.12 mg/L in [11], 3.12 mg/L in assay [12] and 6.25 mg/L in [13].

For `S=c1[nH]nc(-c2cccs2)n1-c1ccccc1`, the inhibition in assay [1] amounted to 65.1%; in assay [2], 51.2%; in assay [3], 45.7%; in assay [4], 47.9%; in assay [5] it was 36.1%. Besides, the MIC in assay [6] was found to be 12 mg/L (≈ 46.3 µM); in assay [7], 12 mg/L (≈ 46.3 µM); in assay [8], 12 mg/L (≈ 46.3 µM); in [9], 12 mg/L (≈ 46.3 µM); in [10], 25 mg/L (≈ 96.4 µM); in [11], 12 mg/L (≈ 46.3 µM). Also, the minimal inhibitory concentration (MIC) in [12] was 12 mg/L (≈ 46.3 µM); in [13], 25 mg/L (≈ 96.4 µM).

Regarding `CCn1c(-c2cccs2)nn(CN2CCN(c3ccccc3)CC2)c1=S`, the inhibition worked out at 90.2% in assay [1]; 82.5% in assay [2]; 63.1% in [3]; 72.7% in assay [4]; 52.2% in [5]. Moreover, the MIC in [6] came out at 6.25 mg/L (≈ 16.2 µM); in assay [7] it was 12 mg/L (≈ 31.1 µM); in assay [8] it was 6.25 mg/L (≈ 16.2 µM); in assay [9], 12 mg/L (≈ 31.1 µM); in assay [10], 6.25 mg/L (≈ 16.2 µM); in assay [11] it was 3.12 mg/L (≈ 8.09 µM). For the same molecule, the MIC in [12] came to 3.12 mg/L (≈ 8.09 µM); in assay [13], 6.25 mg/L (≈ 16.2 µM).

In the case of `CCn1c(-c2cccs2)nn(CN2CCN(Cc3ccccc3)CC2)c1=S`, the inhibition amounted to 90.9% in assay [1]; 83.1% in [2]; 63.2% in assay [3]; 74.5% in [4]; 53.5% in assay [5]. Further, the MIC in assay [6] was 6.25 mg/L (≈ 15.6 µM); in assay [7] it was 12 mg/L (≈ 30 µM); in assay [8] it was 6.25 mg/L (≈ 15.6 µM); in assay [9], 12 mg/L (≈ 30 µM); in assay [10], 6.25 mg/L (≈ 15.6 µM); in assay [11], 3.12 mg/L (≈ 7.81 µM). Moreover, the MIC was 3.12 mg/L (≈ 7.81 µM) in [12] and 6.25 mg/L (≈ 15.6 µM) in assay [13].

For orientation: inhibition means the share of the control response that was lost under treatment. A word on the MIC: it is the smallest concentration in the dilution series that meets the test's criterion for growth inhibition.
